Laboratory results as given in ChEMBL document CHEMBL1149086, “Antimalarial and antitumor evaluation of novel C-10 non-acetal dimers of 10beta-(2-hydroxyethyl)deoxoartemisinin” (J Med Chem, 2004).

Tests used:
HCT-116 = experiment: Concentration of the drug required to achieve 50% cytotoxicity against colon HCT116 cancer cell line; assay type: functional; conditions: Homo sapiens, read-out: LC50 (the source's name)
HT-29 [1] = experiment: inhibition against colon HT-29 cancer cell line; assay type: functional; conditions: Homo sapiens
T47D = experiment: Concentration of the drug required to achieve 50% cytotoxicity against breast T-47D cancer cell line; assay type: cell-based; conditions: human
NCI/ADR-RES = experiment: Concentration required to achieve total growth inhibition against breast NCI/ ADR-RES cancer cell line; assay type: functional; conditions: Homo sapiens
UACC-62 [2] = experiment: Concentration required to achieve total growth inhibition against melanoma UACC-62 cell line; assay type: functional; conditions: Homo sapiens
COLO 205 = experiment: Concentration of the drug required to achieve 50% cytotoxicity against colon COLO 205 cancer cell line; assay type: functional; conditions: Homo sapiens, read-out: LC50 (the source's name)
Jurkat [3] = experiment: Tested for apoptosis in jurkat cells at a concentration of 10 uM of the compound; assay type: functional, Homo sapiens
In short: (§1)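 Jurkat cells (>98% viable, <2% background apoptosis) at 1 × 10⁶ cells/mL were exposed to 0–100 μM drug (DMSO) for 24 h at 37 °C in 5% CO₂. Nuclei were stained with 50 μM propidium iodide and 0.1% Triton-X in HBSS for 10 min at 37 °C, then scored as apoptotic by flow cytometry. Triplicate incubations in one experiment, mean ± SD; Kruskal–Wallis test versus DMSO control.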

[4] = Concentration of the drug required to achieve 50% cytotoxicity against leukemia CCRF-CEM cell line; assay type: functional; conditions: Homo sapiens, read-out: LC50 (the source's name)
RPMI-8226 [5] = experiment: Concentration of the drug required to achieve 50% cytotoxicity against leukemia RPMI-8226 cell line; assay type: functional; conditions: Homo sapiens, read-out: LC50 (the source's name)
HL-60 [6] = experiment: inhibition against leukemia HL-60(TB) cell line; assay type: functional; conditions: Homo sapiens
HL-60 [7] = experiment: Inhibitory concentration against HL60 cells; assay type: functional, cell-based; conditions: Homo sapiens
In short: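 HL60 (2.5 × 10⁴/well) or Jurkat (1 × 10⁵/well) in RPMI-1640 with 10% FBS and 1% L-glutamine, 5% CO2, 37 °C. Exposed to 10⁻¹⁰–10⁻⁴ M for 72 h, final DMSO below 0.5% v/v. [3H]-thymidine (0.5 μCi) added for the final 24 h. Incorporation counted by β-scintillation.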

CCRF-CEM = experiment: inhibition against leukemia CCRF-CEM cell line; assay type: functional; conditions: Homo sapiens
HCT-15 = experiment: Concentration required to achieve total growth inhibition against colon HCT-15 cancer cell line; assay type: functional; conditions: Homo sapiens
K562 = experiment: Concentration required to achieve total growth inhibition against leukemia K-562 cell line; assay type: functional; conditions: Homo sapiens
Jurkat [8] = experiment: Tested for apoptosis in jurkat cells at a concentration of 0.1 uM of the compound; assay type: functional, Homo sapiens
In short: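 Jurkat cells (1 × 10⁶ cells mL⁻¹; >98% viable, <2% background apoptosis) incubated 24 h at 37 °C with compound (0–100 μM range, in DMSO). Nuclei stained with propidium iodide (50 μM) in HBSS with 0.1% Triton-X for 10 min at 37 °C. Apoptotic nuclei measured by flow cytometry. Mean ± SD of triplicate incubations in one experiment; Kruskal–Wallis test against DMSO control.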

KM12 [9] = experiment: inhibition against colon KM12 cancer cell line; assay type: functional; conditions: Homo sapiens
SK-MEL-5 [10] = experiment: Concentration required to achieve total growth inhibition against melanoma SK-MEL-5 cell line; assay type: functional; conditions: Homo sapiens
HL-60 [11] = experiment: Concentration of the drug required to achieve 50% cytotoxicity against leukemia HL-60(TB) cell line; assay type: functional; conditions: Homo sapiens, read-out: LC50 (the source's name)
HCC 2998 = experiment: Concentration of the drug required to achieve 50% cytotoxicity against colon HCC2998 cancer cell line; assay type: functional; conditions: Homo sapiens, read-out: LC50 (the source's name)
HT-29 [12] = experiment: Concentration required to achieve total growth inhibition against colon HT-29 cancer cell line; assay type: functional; conditions: Homo sapiens
SR [13] = experiment: inhibition against leukemia SR cell line; assay type: functional; conditions: Homo sapiens
Malme-3M [14] = experiment: inhibition against melanoma MALME-3M cell line; assay type: functional; conditions: Homo sapiens
Jurkat [15] = experiment: Tested for apoptosis in jurkat cells at a concentration of 1 uM of the compound; assay type: functional, Homo sapiens; in short: as §1
RPMI-8226 [16] = experiment: Concentration required to achieve total growth inhibition against leukemia RPMI-8226 cell line; assay type: functional; conditions: Homo sapiens
PC-3 [17] = experiment: Concentration required to achieve total growth inhibition against prostate PC-3 cell line; assay type: functional; conditions: Homo sapiens
SK-MEL-5 [18] = experiment: Concentration of the drug required to achieve 50% cytotoxicity against melanoma SK-MEL-5 cell line; assay type: cell-based; conditions: human
SR [19] = experiment: Concentration of the drug required to achieve 50% cytotoxicity against leukemia SR cell line; assay type: functional; conditions: Homo sapiens, read-out: LC50 (the source's name)
SW-620 = experiment: Concentration of the drug required to achieve 50% cytotoxicity against colon SW-620 cancer cell line; assay type: cell-based; conditions: human
Jurkat [20] = experiment: Tested for apoptosis in jurkat cells at a concentration of 100 uM of the compound; assay type: functional, Homo sapiens; in short: as §1
Jurkat [21] = experiment: Tested for apoptosis in jurkat cells at a concentration of 0.3 uM of the compound; assay type: functional, Homo sapiens; in short: as §1
Jurkat [22] = experiment: Tested for apoptosis in jurkat cells at a concentration of 30 uM of the compound; assay type: functional, Homo sapiens; in short: as §1
UACC-62 [23] = experiment: Concentration of the drug required to achieve 50% cytotoxicity against melanoma UACC-62 cell line; assay type: cell-based; conditions: human
KM12 [24] = experiment: Concentration required to achieve total growth inhibition against colon KM12 cancer cell line; assay type: functional; conditions: Homo sapiens
KM12 [25] = experiment: Concentration of the drug required to achieve 50% cytotoxicity against colon KM12 cancer cell line; assay type: functional; conditions: Homo sapiens, read-out: LC50 (the source's name)
UACC-62 [26] = experiment: inhibition against melanoma UACC-62 cell line; assay type: functional; conditions: Homo sapiens
Malme-3M [27] = experiment: Concentration required to achieve total growth inhibition against melanoma MALME-3M cell line; assay type: functional; conditions: Homo sapiens
PC-3 [28] = experiment: inhibition against prostate PC-3 cell line; assay type: functional; conditions: Homo sapiens

C[C@H]1[C@@H](CCOP(=O)(OCC[C@H]2O[C@@H]3OC4(C)CC[C@H]5[C@H](C)CC[C@@H]([C@H]2C)[C@@]35OO4)Oc2ccccc2)O[C@@H]2OC3(C)CC[C@H]4[C@H](C)CC[C@@H]1[C@@]24OO3 (single isomer, unassigned)
CC50 (HCT-116): > 100 µM | GI50 (HT-29 [1]): < 0.01 µM | LC50 (T47D): > 100 µM | TGI (NCI/ADR-RES): 45.2 µM | TGI (UACC-62 [2]): 21.8 µM | CC50 (COLO 205): > 100 µM | Activity (Jurkat [3]): 11.2% | CC50 [4]: > 100 µM | CC50 (RPMI-8226 [5]): > 100 µM | GI50 (HL-60 [6]): 0.0115 µM | IC50 (HL-60 [7]): 0.241 µM | GI50 (CCRF-CEM): 0.0259 µM | TGI (HCT-15): > 100 µM | TGI (K562): 100 µM | Activity (Jurkat [8]): 8.7% | GI50 (KM12 [9]): < 0.01 µM | TGI (SK-MEL-5 [10]): 2.25 µM | CC50 (HL-60 [11]): > 100 µM | CC50 (HCC 2998): > 100 µM | TGI (HT-29 [12]): 23.2 µM | GI50 (SR [13]): < 0.01 µM | GI50 (Malme-3M [14]): 0.194 µM | Activity (Jurkat [15]): 8.9% | TGI (RPMI-8226 [16]): 0.01 µM | TGI (PC-3 [17]): 65.5 µM | LC50 (SK-MEL-5 [18]): > 100 µM | CC50 (SR [19]): > 100 µM | LC50 (SW-620): > 100 µM | Activity (Jurkat [20]): 20.1% | Activity (Jurkat [21]): 7.3% | Activity (Jurkat [22]): 17.3% | LC50 (UACC-62 [23]): > 100 µM | TGI (KM12 [24]): 17.9 µM | CC50 (KM12 [25]): > 100 µM | GI50 (UACC-62 [26]): 0.0753 µM | TGI (Malme-3M [27]): 30.8 µM | GI50 (PC-3 [28]): < 0.01 µM
